Assay outcomes as filed in PubChem BioAssay.
Compounds with a hit are over-represented: about 2.8% of the library has one in this group of screens.
NPY-Y2 antag = blocks the human neuropeptide Y Y2 receptor; P49146; NPY-Y2 expressing cells, antagonist mode; inhibition, % at 2.7 µM; 140,000 compounds, 0.99% hits; AID 793; in the data active = inhibition above about 17%
PGE2 EP2 inh = inhibitors of human EP2 prostaglandin E2 receptor; AID 1422; inhibition, % at 25 µM; P43116; 260,000 compounds, 0.52% hits; C6 glioma cells expressing human EP2, cAMP TR-FRET; cells stimulated with saturating PGE2;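 active = percent inhibition above 40 after rounding to a whole number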;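 note: rat C6 glioma host cells with rolipram phosphodiesterase inhibitor present; the protocol text gives 20 µM as final concentration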
NPY Y1 blocker = antagonists of human neuropeptide Y receptor Y1; P25929; HEK293-CNG Y1 cells, membrane potential fluorescence; NPY at EC95, then isoproterenol; inhibition, % at 3.6 µM; 200,000 compounds, 1% hits; AID 1040;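 active = inhibition above the campaign mean inhibition of all tested compounds plus 3 SD, cut at about 20% in these data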
Target sequence (P25929 whole entry, looked up): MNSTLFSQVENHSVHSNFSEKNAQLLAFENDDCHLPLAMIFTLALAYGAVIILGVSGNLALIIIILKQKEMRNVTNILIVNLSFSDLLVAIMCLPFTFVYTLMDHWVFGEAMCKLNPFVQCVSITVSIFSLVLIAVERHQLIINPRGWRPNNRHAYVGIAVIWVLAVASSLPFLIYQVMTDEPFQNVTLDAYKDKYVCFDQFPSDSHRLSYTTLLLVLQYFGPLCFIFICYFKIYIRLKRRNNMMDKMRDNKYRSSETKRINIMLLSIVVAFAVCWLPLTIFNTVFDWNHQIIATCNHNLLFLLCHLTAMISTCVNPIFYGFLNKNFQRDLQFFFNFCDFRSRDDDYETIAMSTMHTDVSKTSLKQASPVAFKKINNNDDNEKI
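Material: Y1- and CNG-channel-expressing HEK293 cells / Probe or stimulus: NPY 25 nM then isoproterenol 1 µM plus Ro 20-1724 25 µM / Doses: 3.6 µM single dose, DMSO 0.4% / Schedule: compound incubation 1 h at room temperature, readout 45 min post-stimulation / Signal: membrane potential fluorescence / Benchmarks: isoproterenol-only wells as full block versus NPY-plus-isoproterenol wells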
NPY2 pot ag = human NPY-Y2 potentiation or agonism, primary screen. 220,000 compounds, 0.45% hits. P49146. activation, % at 3.6 µM. AID 1359. cells expressing NPY-Y2, potentiator/agonist read-out; in the data active = activation above about 27%;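 note: cells stimulated with NPY near EC25 plus isoproterenol at EC100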
EP2 modulator = modulators of human EP2 prostaglandin E2 receptor; EP2-expressing cells, cAMP HTRF FRET, PGE2 co-stimulation; P43116; 260,000 compounds, 0.83% hits; induction, % at 25 µM;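 active = compounds whose cAMP rise, as percent of the full-agonist control response, exceeds 60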;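 note: rat C6 glioma line stably carrying human EP2 under a CMV promoter; the protocol text gives 20 µM as final concentration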
NPY1 pot ag = human NPY-Y1 potentiation or agonism, primary screen; P25929; NPY-Y1 expressing cells, potentiator/agonist activation; activation, % at 3.6 µM; 220,000 compounds, 0.37% hits; AID 1304; in the data active = activation above about 33%, passing the limit was not always enough;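 note: cells stimulated with NPY at EC10 then isoproterenol at EC100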
EP2 cAMP induct = EP2 receptor cAMP induction, counter-screens negative; shares compounds with EP2 modulator; calls only at 20 µM (by protocol); C6 glioma EP2 cells, cAMP HTRF induction; plus low (about EC15) PGE2 agonist; 1,300 compounds, 47% hits; AID 1080;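 active = cAMP induction above 50% in the main assay while under 30% in all four parallel counter assays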;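 note: rat C6 glioma cells stably expressing human EP2 receptor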
Large screens that a line does not name were inactive (follow-up assays come after a bar, where shown).

Nc1ncc2c(n1)-c1cc(Cl)ccc1SC2	none (no result: NPY-Y2 antag)
O=C(Nc1ccccc1)/C(=C/c1ccccc1)c1ccccc1	EP2 modulator 78 | EP2 cAMP induct active
CCCCOc1ccccc1NC(=O)c1scc2c1OCCO2	EP2 modulator 87.2 (no result: NPY-Y2 antag) | EP2 cAMP induct active
NC(=O)CSc1nc(-c2ccccc2)c(-c2ccccc2)o1	EP2 modulator 67 | EP2 cAMP induct active
Cc1ccc(C(=O)N2N=C(c3ccccc3)CC2(O)C(F)(F)F)o1 (centres undefined)	EP2 modulator 70 (no result: NPY-Y2 antag) | EP2 cAMP induct inactive
Cc1cccc2c1N(C(=O)C(C)C)C(C)(C)c1ssc(=S)c1-2	none (no result: NPY-Y2 antag, NPY Y1 blocker, NPY2 pot ag, NPY1 pot ag)
CCOc1ccccc1C(=O)Nc1ccccc1C(N)=O	none
O=C1C2C3c4ccccc4C(c4ccccc43)[C@@H]2c2nc3ccccc3n21 (some centres undefined)	EP2 modulator 75.2 | EP2 cAMP induct active
Cc1ccc(C(=O)Nc2ccccc2Sc2ccccc2)cc1	none
CCOC(=O)C1=C(C)N(C)C(C)=C(C(=O)OCC)C1c1ccsc1	EP2 modulator 72 (no result: NPY-Y2 antag) | EP2 cAMP induct active
Cc1ccc(C(=O)Nc2nnc(C3CCCCC3)s2)cc1C	none (no result: NPY-Y2 antag, NPY Y1 blocker, NPY2 pot ag, NPY1 pot ag)
Cn1c(=O)c(NCCc2ccccc2)c2c3c(cccc31)C(=O)c1ccccc1-2	EP2 modulator 77.2 | EP2 cAMP induct active
O=C(NNc1ccc([N+](=O)[O-])cc1[N+](=O)[O-])C1C2CCCCC21 (centres undefined)	EP2 modulator 65.2 | EP2 cAMP induct active
O=C(c1ccco1)N1N=C(c2ccc(Br)cc2)CC1(O)C(F)(F)F (centres undefined)	EP2 modulator 86 (no result: NPY-Y2 antag) | EP2 cAMP induct active
O=C1C2CC=C(Cl)CC2C(=O)N1CC1OCCc2ccccc21 (centres undefined)	none
COc1ccccc1C1(O)CCCN(C(=O)c2cnc(C(C)(C)C)nc2)C1 (centres undefined)	none (no result: NPY-Y2 antag, NPY Y1 blocker, NPY2 pot ag, NPY1 pot ag)
CCOc1ccccc1C(=O)Nc1ccsc1C(=O)OC	NPY-Y2 antag 20, NPY Y1 blocker 21, EP2 modulator 81 | EP2 cAMP induct active
Cc1cc2ncn(C(=O)c3c(-c4c(Cl)cccc4Cl)noc3C)c2cc1C	none
Cc1ccc(NC(=O)CCNS(=O)(=O)c2cc(Br)cnc2N)c(Cl)c1	none
CCOC(=O)C1=C(C)N(C)C(C)=C(C(=O)OCC)C1c1ccc(Cl)cc1	none
O=C(c1ccccc1F)N1CCC(n2nnc3ccccc3c2=O)CC1	none (no result: NPY-Y2 antag, PGE2 EP2 inh, NPY Y1 blocker, NPY2 pot ag, NPY1 pot ag)
Cc1ccccc1NC(=O)/C(=C/c1ccccc1)c1ccccc1	NPY-Y2 antag 18, NPY Y1 blocker 21, EP2 modulator 67 | EP2 cAMP induct active
O=C(Nc1ccccc1Sc1ccccc1)c1ccc(F)cc1	EP2 modulator 72 | EP2 cAMP induct active
CCNc1nc(CC)nc2c1oc1ccccc12	none
O=C(O)/C(=C\c1ccccc1)c1ccccc1	none (no result: NPY-Y2 antag, NPY Y1 blocker)
Cc1ccc(-n2nc3c(=S)[nH]nc(C)c3c2C)cc1	EP2 modulator 81.3 (no result: PGE2 EP2 inh) | EP2 cAMP induct inactive
Cc1ccc(NC(=O)CSc2nc3nc(C)cc(C)c3c(=O)[nH]2)cc1	none
CC(OC(=O)c1oc2ccccc2c1COc1ccccc1)C(=O)NC(N)=O (centres undefined)	EP2 modulator 70 (no result: NPY-Y2 antag) | EP2 cAMP induct inactive
CCOC(=O)C1=C(C)OC(N)=C(C#N)C1c1ccsc1 (centres undefined)	none
O=c1c2ccccc2c(-c2ccccc2)nn1Cc1c(Cl)cccc1Cl	EP2 modulator 85.3 | EP2 cAMP induct active
Cc1nccc2[nH]c(=O)c(C(=O)NC3CCCCC3C)cc12 (centres undefined)	EP2 modulator 73.7 | EP2 cAMP induct inactive
CCc1nnc(NC(=O)CSc2nc(-c3ccccc3)c(-c3ccccc3)o2)s1	none
CC(=O)n1c2c(c3ccccc31)OC(N)=C(C#N)C2c1ccc(Cl)cc1Cl (centres undefined)	none (no result: NPY-Y2 antag, NPY Y1 blocker, NPY2 pot ag, NPY1 pot ag)
